Reference: publication PMC3204933 (Free radical biology & medicine, 2011)
“Also recorded” adds a separate entry of the source. Where no end group is shown, it is not given here.

How the values were obtained:
[1] = target: T1, Nox2 oxidase (COS-Nox2 cell lysate) (Homo sapiens, UniProt P14598); assay: SOD-inhibitable cytochrome c assay, COS-Nox2 cell-free system; type: biochemical; conditions: for decrease of O2^•− production: L-NAME 100 μM, rotenone 50 μM, febuxostat 100 nM, n = 3
T1 sequence (P14598 1-390): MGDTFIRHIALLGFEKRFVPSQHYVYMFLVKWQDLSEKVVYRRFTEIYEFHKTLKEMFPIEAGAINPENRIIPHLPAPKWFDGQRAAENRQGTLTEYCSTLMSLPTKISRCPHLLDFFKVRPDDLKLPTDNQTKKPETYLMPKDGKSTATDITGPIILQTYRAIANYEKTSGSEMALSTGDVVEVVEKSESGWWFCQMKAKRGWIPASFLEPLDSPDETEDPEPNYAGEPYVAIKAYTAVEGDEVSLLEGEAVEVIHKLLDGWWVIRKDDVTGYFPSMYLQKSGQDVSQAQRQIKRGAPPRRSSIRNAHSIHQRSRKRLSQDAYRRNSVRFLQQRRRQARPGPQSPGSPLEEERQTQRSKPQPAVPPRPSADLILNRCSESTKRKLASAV

[2] = system: Nox1/NOXO1/NOXA1 (HEK-Nox1 cell-free system); assay: Cytochrome c assay, HEK-Nox1 cell-free system; type: biochemical, human; conditions: 10 μM Nox2ds preincubated with NOXO1; LiDS 130 μM
Outline: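 […] cells were separately transfected with Nox1, NOXO1 or NOXA1. Lysates were spun at 160000 × g for 60 min at 4 °C to give Nox1 membranes and NOXO1 and NOXA1 cytosols. NOXO1 was preincubated with vehicle or 10 μM peptide for 10 min, then Nox1 membrane and NOXA1 added in turn. LiDS (130 μM) was followed by 180 μM NADPH. Output was the initial linear rate of SOD-inhibitable cytochrome c reduction, nmol/min/10^7 cell equivalents.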

SH3 domains of p47^phox = conditions: ref [41], [42]; cited from earlier work
[3] = system: nitric oxide synthase (NOS); conditions: ref [41], [47]; cited from earlier work
Nox4 (COS-Nox4 cells) [4] = conditions: DPI 5 μM; untreated COS-Nox4 4818±19, COS-22 2577±6.5
[5] = system: NADH dehydrogenase (mitochondrial complex I); conditions: ref [41], [47]; cited from earlier work
Nox4 (COS-Nox4 cells) [6] = assay: cells; conditions: Homo sapiens, read-out: inhibition of Nox4-dependent activity
xanthine oxidase [7] = conditions: ref [41], [47]; cited from earlier work
COS-22 cells = assay: L-012 chemiluminescence, intact COS-22 cells; type: cell-based; conditions: n = 3, untreated 8734±158
xanthine oxidase [8] = assay: Xanthine/xanthine oxidase O2^•− generating system, EPR; type: biochemical
[9] = system: Nox1 oxidase (COS-Nox1/NOXO1/NOXA1 cells); assay: L-012 chemiluminescence, intact COS-Nox1/NOXO1/NOXA1 cells; type: cell-based, human; conditions: n = 3; for L-012 chemiluminescence: untreated 52977±1921
[10] = system: Nox4 DH domain (GST-fused); assay: Fluorescence polarization competition with FITC-Nox4 B-loop; type: binding; conditions: for competition with Nox4 B-loop for Nox4 DH domain: fluorescence polarization
HEK 298 cells = assay: L-012 chemiluminescence, non-transfected HEK 298 cells; type: cell-based; conditions: PMA 1 μM; n = 4; unstimulated 755±65.3
[11] = system: HEK-Nox1/NOXO1/NOXA1 cells; assay: L-012 chemiluminescence, intact HEK-Nox1/NOXO1/NOXA1 cells; type: cell-based, human; conditions: PMA 1 μM
[12] = target: T2, Nox4 dehydrogenase domain (amino acids 304 – 578) recombinant protein fused to GST (human, UniProt Q9NPH5 304-578); assay: fluorescence polarisation
T2 sequence (looked up): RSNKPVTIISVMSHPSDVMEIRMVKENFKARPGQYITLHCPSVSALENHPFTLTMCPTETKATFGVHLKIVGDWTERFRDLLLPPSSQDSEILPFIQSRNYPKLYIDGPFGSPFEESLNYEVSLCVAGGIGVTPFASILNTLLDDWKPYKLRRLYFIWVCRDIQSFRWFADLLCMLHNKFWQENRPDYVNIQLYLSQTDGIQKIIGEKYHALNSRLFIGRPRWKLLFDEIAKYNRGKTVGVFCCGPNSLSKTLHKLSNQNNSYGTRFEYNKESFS

COC(=O)[C@@H](N)CCCNC(N)=N[N+](=O)[O-] [L-NAME, Nω-Nitro-L-arginine methyl ester]
decrease of O2^•− production [1]: did not decrease O2^•− production significantly

CCCCCCCCCCCCOS(=O)(=O)[O-].[Li+] [LiDS, lithium dodecyl sulfate]
effect on O2^•− production in HEK-Nox1 cell-free system [2]: significantly increased O2^•− production | O2^•− production ([1]; LiDS 130 μM, NADPH 180 μM, vehicle 0.40±0.1, p < 0.05): 1.33±0.1 nmol O2^•−/min/10^7 COS-Nox2 lysate-cell equivalents

PR-39
SH3 binding and association of p47^phox with Nox2 (SH3 domains of p47^phox): binds to the SH3 domains of p47^phox, was shown to prevent association of p47^phox with Nox2

c1ccc2c(c1)[I+]c1ccccc1-2 [DPI, diphenyleneiodonium chloride]
inhibition [3]: inhibits a multitude of flavin-containing enzymes including nitric oxide synthase (NOS) | H2O2-generating activity, Amplex Red fluorescence (Nox4 (COS-Nox4 cells) [4]): 2977±227 RFU | inhibition [5]: inhibits a multitude of flavin-containing enzymes including nitric oxide synthase (NOS), xanthine oxidase, and NADH dehydrogenase (mitochondrial complex I) | inhibition at 5 µM (Nox4 (COS-Nox4 cells) [6]): 82% | inhibition (xanthine oxidase [7]): inhibits a multitude of flavin-containing enzymes including nitric oxide synthase (NOS), xanthine oxidase

superoxide dismutase [SOD]
L-012 chemiluminescence (COS-22 cells; SOD 150 U/ml): 108±16 RLUs | radical intensity (xanthine oxidase [8]; XO + X in presence of 100 U/ml SOD, 6 experiments): 15.7±0.3% | effect on chemiluminescent signal / O2^•− ([9]; SOD 150 U/ml, PMA 1 μM): abolished the chemiluminescent signal | L-012 chemiluminescence ([9]; SOD 150 U/ml): 177±9 RLUs

Cc1nc(-c2ccc(OCC(C)C)c(C#N)c2)sc1C(=O)O [febuxostat, Febuxostat]
decrease of O2^•− production [1]: did not decrease O2^•− production significantly

Nox4 B-loop: unlabeled Nox4 B-loop peptide (amino acids 77 – 106) (RTLLAYLRGSQKVPSRRTRRLLDKSRTFHI)
competition with Nox4 B-loop for Nox4 DH domain [10]: effectively competed off the FITC-Nox4 B-loop in the low micromolar range; also recorded: quite effectively, in the low micromolar range

[NH3]-C-L-R-V-T-R-Q-S-R-[CONH2] [scrmb Nox2ds]
CM^• radical intensity (xanthine oxidase [8]; 10 μM peptide + X/XO, 10 min, XO/X control 100±2.4, mean ± SEM of 6 experiments): 92.4±1.8% | effect on XO-generated O2^•− (xanthine oxidase [8]; 10 μM, 10 min preincubation): did not alter XO-generated O2^•− | inhibition of O2^•− production ([1]; 0.1–10 μM, 5 min preincubation, LiDS 130 μM, NADPH 180 μM, 7–16 experiments): did not inhibit Nox2-oxidase | competition with Nox4 B-loop ([10]; at concentrations below 0.1 mM): not effective | competition with Nox4 B-loop for Nox4 DH domain [10]: equal and poor competition with the Nox4 B-loop for binding to the Nox4 DH domain (millimolar concentrations)

CCCCCCCCCCCCCC(=O)O[C@@H]1[C@@H](C)[C@@]2(O)[C@@H](C=C(CO)C[C@]3(O)C(=O)C(C)=C[C@@H]23)[C@@H]2C(C)(C)[C@]12OC(C)=O [PMA, phorbol myristate acetate]
L-012 chemiluminescence (COS-22 cells; PMA 1 μM): 5903±541 RLUs | L-012 chemiluminescence (HEK 298 cells): 912±40.5 RLUs | L-012 chemiluminescence ([9]; PMA 1 μM): 56537±2741 RLUs | effect on chemiluminescent signal / O2^•− ([9]; SOD 150 U/ml, PMA 1 μM): did not stimulate O2^•− | stimulation of O2^•− ([11]; n = 4, p < 0.05): significantly stimulated O2^•− | L-012 chemiluminescence ([11]; n = 4, unstimulated 8560±337, p < 0.05): 12946±199 RLUs

C=C(C)[C@H]1Cc2c(ccc3c2O[C@@H]2COc4cc(OC)c(OC)cc4[C@@H]2C3=O)O1 [rotenone]
decrease of O2^•− production [1]: did not decrease O2^•− production significantly

RTLLAYLRGSQKVPSRRTRRLLDKSRTFHI (peptide, UniProt Q9NPH5-1 77-106, looked up) [unlabeled Nox4 B-loop peptide (amino acids 77 – 106)]
LogEC50 [12]: 3 nM

CSTRVRRQL-NH2 [Nox2ds]
LogEC50 [12]: 5.5 nM
